Sampled rows, rich in hits. Any-hit rate of the full collection: about 2.6%.
ABHD4 inh: inhibitors of mouse ABHD4 | Q8VD66 | purified mABHD4, FP-Rh probe fluorescence polarization | inhibition, % at 8.92 µM | actives 0.54% (n = 370,000);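 active = inhibition exceeding the mean over every tested compound plus 3 SD, cut at about 30% in these data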
Target sequence (Q8VD66 whole entry, looked up): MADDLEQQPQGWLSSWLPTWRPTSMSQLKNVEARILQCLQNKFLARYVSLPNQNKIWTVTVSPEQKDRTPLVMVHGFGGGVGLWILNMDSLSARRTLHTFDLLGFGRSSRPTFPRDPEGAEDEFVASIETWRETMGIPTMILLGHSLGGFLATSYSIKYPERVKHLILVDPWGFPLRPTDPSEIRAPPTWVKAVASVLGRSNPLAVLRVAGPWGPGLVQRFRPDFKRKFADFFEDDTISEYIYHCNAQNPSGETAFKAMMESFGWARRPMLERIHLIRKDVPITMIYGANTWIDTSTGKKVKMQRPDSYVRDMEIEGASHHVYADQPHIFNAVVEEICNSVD
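system = mouse ABHD4 enzyme, wild type | medium = HEPES pH 7.0, NaCl, Pluronic buffer | also added = FP-Rh probe | incubation = Enzyme–compound pre-incubation 45 min, then probe 60 min, both 25 °C | technique = fluorescence polarization, excitation 525 nm, emission 598 nm, BODIPY TMR filters | controls = S159A mutant high control, sample median low control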
HTRA1 inh: blocks human HTRA1 serine peptidase; Q92743; recombinant HTRA1, FP-rhodamine activity-based probe, fluorescence polarization; inhibition, % at 5.96 µM; actives 0.5% (n = 340,000); AID 504803; in the data active = inhibition above about 36%
PRMT1 inh: inhibitors of human PRMT1. recombinant PRMT1, activity-based probe fluorescence polarization. inhibition, % at 2.79 µM. actives 1.3% (n = 370,000);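 active = inhibition above about 21% made by adding two undisclosed values, limit read from the data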
SIAE primary: blocks human sialic acid acetylesterase. Q9HAT2. SIAE FP-Rh probe binding, fluorescence polarization. inhibition, % at 9.66 µM. actives 0.69% (n = 370,000);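 active = inhibition above a cutoff: mean of compounds within the control limits plus 3 SD of those, cut at about 17% in these data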
TCR CD3 inh: human TCR-CD3 binding inhibition; TAMRA-labeled TCR probe fluorescence, biochemical; inhibition, % at 9.4 µM; actives 0.37% (n = 360,000); in the data active = inhibition above about 19%;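 note: recombinant mutant TCR 2C K166C tagged with TAMRA read by polarization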
SIAE confirm: confirmation of human SIAE inhibitors. actives 13% (n = 2,300). shares compounds with SIAE primary. AID 1117263. inhibition, % at 9.66 µM. SIAE FP-Rh activity-based probe, fluorescence polarization;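 active = mean inhibition of the replicates above the hit cutoff set in the primary screen, cut at about 17% in these data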;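 note: inhibitors lower polarization as more probe stays unbound to SIAE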
Hits are given with their value; . = inactive; / = not tested or not shown.

SMILES	ABHD4 inh	HTRA1 inh	PRMT1 inh	SIAE primary	TCR CD3 inh	SIAE confirm
Cc1cccc(-c2c3c(=O)n(C)c(=O)n(C)c3cn2CC2CCCO2)c1 (stereo unspecified)	.	.	.	18.6	.	.
CN[C@H]1C[C@@H](c2ccccc2Br)N(C(C)=O)C[C@H]1CO	.	/	.	.	.	/
COc1ccc(/C=C2\CC3(OC(=O)C4CCCCC4)CCCN2C3)cc1 (stereo unspecified)	.	/	.	.	/	/
O=C(Nc1cc2c3c(c1)CC(=O)N3CCC2)C1CC1	.	.	.	20	.	.
CCOc1cc(/C=N/Nc2nc3ccccc3[nH]2)cc(Br)c1OCC(=O)N(C)C	.	.	.	23.8	.	20.8
COC(=O)Cn1c(CCS(=O)(=O)c2ccc(C)c(C)c2)nc2ccccc21	.	.	.	.	.	/
C=CCN1CCc2cc(O)c(O)cc2C(c2ccccc2)C1 (stereo unspecified)	.	.	.	.	.	/
COC(=O)c1cccc(N2C(=O)C(Cl)=C(N3CCOCC3)C2=O)c1	.	.	.	.	.	/
COc1cccc(N2CCN(C(=O)CN3C(=O)NC(C)(c4ccc5ccccc5c4)C3=O)CC2)c1 (stereo unspecified)	.	.	.	.	.	/
COc1cc(OC)c2cc(C(=O)N/N=C/c3ccccc3O)[nH]c2c1	.	.	.	25.5	.	.
O=C(Cn1sc2ccccc2c1=O)N1CCN(C(=O)c2ccco2)CC1	.	.	.	.	.	/
COc1ccc(C(=O)C[n+]2ccccc2/C=N/O)cc1	.	.	.	18	.	.
OC(c1ccccc1)(c1ccccc1)C1CCN(CCCOc2ccncc2)CC1	.	/	.	22	.	.
CC(=Nc1cccc(O)c1)c1sc2ccccc2c1O	.	.	.	.	.	/
Nc1c(C(=O)NCc2ccccc2)sc2nc(N3CCOCC3)c3c(c12)CCCC3	.	.	.	19.0	.	.
COC(=O)[C@@]12C[C@@H](CC(=O)NCc3ccc(C)o3)C(=O)N(Cc3ccc4c(c3)OCO4)C1=CCC(C)(C)C2	.	/	.	17	.	.
CC(C)=C1C2CCC1C(C(=O)NCCc1ccccc1)C2C(=O)O (stereo unspecified)	.	.	.	21	.	.
CCOc1cc(N2CCOCC2)c(OCC)cc1NC(=O)COC(=O)c1ccc(Cl)nc1	.	.	.	.	.	/
Cc1ccc(C(=O)Nc2cccc(C(=O)N3CCOCC3)c2)cc1	.	.	.	26	.	.
O=C(CNC(=O)C1CCCCC1)Nc1ccccc1Cl	.	.	.	80	.	.
CCOc1ccc(CN2C(=O)c3ccccc3C2=O)cc1C(=O)N1CCC(C(N)=O)CC1	.	.	.	22	.	.
Cc1ccc(C(=O)CSc2cc(C)[nH]c(=O)n2)cc1	.	.	.	.	.	/
O=C(COC(=O)C1COc2ccccc2O1)NC(=O)NC1CCCCC1 (stereo unspecified)	.	.	.	47	.	.
CCN(CCn1cccn1)C(=O)c1cc(COc2c(F)cccc2F)on1	.	.	.	45.8	.	.
CCCc1cc(=O)oc2cc(C)cc(OCC(=O)NCc3cccnc3)c12	.	.	.	17.5	.	.
SMILES	ABHD4 inh	HTRA1 inh	PRMT1 inh	SIAE primary	TCR CD3 inh	SIAE confirm
CC1(C)CCC(C)(C)c2cc(NC(=O)c3ccc(C(=O)O)cc3)ccc21	.	/	.	.	/	/
COc1ccc(Nc2nnc(SC(C(=O)Nc3ccc(OC)c(Cl)c3)c3ccccc3)s2)cc1 (stereo unspecified)	.	.	.	20.2	.	.
COc1ccc(NC(=O)Cn2c(=O)oc3cc(Cl)ccc32)c(OC)c1	.	.	.	17.4	.	.
O=C(CSc1nc2ccccc2c(=O)n1Cc1ccco1)NCc1ccco1	.	.	.	.	.	/
Cc1c(O)ccc(/C(Cc2ccc3ccccc3n2)=N\O)c1O	.	.	.	52	.	42
CC(C)C1=CC2C3C(C(C(C)C)=CC(=O)[C@@]3(C)O)C1C(=O)C2(C)O (stereo partly specified)	.	/	.	.	.	/
COc1cccc(C(=O)/C=C/Nc2cc(C)ccc2O)c1	.	.	.	23	.	.
N#Cc1ccc(OS(=O)(=O)c2ccc(-c3ccon3)s2)cc1	.	.	.	.	.	/
CCOC(=O)c1oc2cc(O)ccc2c(=O)c1-c1ccccc1OC	.	.	.	.	.	/
COc1ccc(OC)c(Nc2nc(-c3cccs3)cs2)c1	.	.	.	20	.	.
O=C(O)CCc1nn2c3ccccc3n(CC(=O)O)c2nc1=O	.	.	.	30	.	.
NC(Cc1ccc(C(F)(F)F)cc1)c1csc(NC(=O)Nc2ccccc2Cc2ccccc2)n1 (stereo unspecified)	.	/	.	17.1	.	22.7
COC(=O)C(N)Cc1ccc(O)cc1 (stereo unspecified)	.	.	.	.	.	/
COc1ccc(-n2c(C)cc(/C=C3\C(=O)NN(c4ccccc4)C3=O)c2C)cc1	.	.	.	.	.	/
CC(C)(C)c1ccccc1NC(=O)N1CCNC(=O)C1CC(=O)Nc1ccc(F)cc1 (stereo unspecified)	.	.	.	.	.	/
Cc1cc(C)n(CCc2nc(-c3cc4ccccc4o3)cs2)n1	.	.	.	.	.	/
Nc1[nH]c(C(=O)c2ccc(Cl)cc2)c(-c2ccc(Br)cc2)c1C(=O)NCc1ccc(Cl)cc1Cl	.	/	.	.	.	/
CC(C)(C)c1ccc(C(=O)NC(=S)NNC(=O)c2cccs2)cc1	.	.	.	.	.	/
C/C(=N\NC(=O)c1ccccc1O)c1ccc(NC(=O)Cc2ccccc2)cc1	.	.	.	17.6	.	.
CCCN(CCC)C(=O)c1c(NC(=O)CC)sc2c1CCCCC2	.	.	.	22.0	.	.
CC(C)(C)C(=O)Nc1sc(-c2ccccc2)cc1C(=O)O	.	.	.	.	.	/
Nc1ccc(C(=O)N/N=C/c2cn(Cc3ccccc3F)c3ccccc23)cc1	.	.	.	20.3	.	.
CC(=O)Nc1ccc(S(=O)(=O)NCCSCc2c(Cl)cccc2Cl)cc1	.	.	.	.	.	/
COc1cc(CCC(=O)NCCc2ccc(F)cc2)cc(OC)c1OC	.	.	.	18	.	.
COCc1cc(N2CCNC[C@@H]2C)ccc1N1CCS(=O)(=O)CC1	.	/	.	.	.	/
C[C@H](CO)N1C[C@H](C)[C@H](CN(C)C(=O)C2CCCCC2)OCc2cnnn2CCCC1=O	.	/	.	.	.	/
Cc1ccccc1CN1CCN(C(=O)[C@H]2O[C@@H](n3cnc(C(N)=O)n3)[C@H](O)[C@@H]2O)CC1	.	/	.	19	.	29

Source: PubChem (The Scripps Research Institute Molecular Screening Center)
